Measured values as given in ChEMBL document CHEMBL3616378 (J Med Chem, 2015).

What was measured:
[1] = target: Voltage-gated inwardly rectifying potassium channel KCNH2 (Homo sapiens, UniProt Q12809); experiment: Inhibition of human ERG at 10 uM
[2] = target: T1, Metabotropic glutamate receptor 3 (Homo sapiens, UniProt Q14832); experiment: Agonist activity at wild type human recombinant mGlu3 receptor expressed in AV12 cells assessed as stimulation of Ca2+ mobilization after 1 hr by FLIPR assay; format: functional, cell-based
T1 sequence (Q14832 whole entry): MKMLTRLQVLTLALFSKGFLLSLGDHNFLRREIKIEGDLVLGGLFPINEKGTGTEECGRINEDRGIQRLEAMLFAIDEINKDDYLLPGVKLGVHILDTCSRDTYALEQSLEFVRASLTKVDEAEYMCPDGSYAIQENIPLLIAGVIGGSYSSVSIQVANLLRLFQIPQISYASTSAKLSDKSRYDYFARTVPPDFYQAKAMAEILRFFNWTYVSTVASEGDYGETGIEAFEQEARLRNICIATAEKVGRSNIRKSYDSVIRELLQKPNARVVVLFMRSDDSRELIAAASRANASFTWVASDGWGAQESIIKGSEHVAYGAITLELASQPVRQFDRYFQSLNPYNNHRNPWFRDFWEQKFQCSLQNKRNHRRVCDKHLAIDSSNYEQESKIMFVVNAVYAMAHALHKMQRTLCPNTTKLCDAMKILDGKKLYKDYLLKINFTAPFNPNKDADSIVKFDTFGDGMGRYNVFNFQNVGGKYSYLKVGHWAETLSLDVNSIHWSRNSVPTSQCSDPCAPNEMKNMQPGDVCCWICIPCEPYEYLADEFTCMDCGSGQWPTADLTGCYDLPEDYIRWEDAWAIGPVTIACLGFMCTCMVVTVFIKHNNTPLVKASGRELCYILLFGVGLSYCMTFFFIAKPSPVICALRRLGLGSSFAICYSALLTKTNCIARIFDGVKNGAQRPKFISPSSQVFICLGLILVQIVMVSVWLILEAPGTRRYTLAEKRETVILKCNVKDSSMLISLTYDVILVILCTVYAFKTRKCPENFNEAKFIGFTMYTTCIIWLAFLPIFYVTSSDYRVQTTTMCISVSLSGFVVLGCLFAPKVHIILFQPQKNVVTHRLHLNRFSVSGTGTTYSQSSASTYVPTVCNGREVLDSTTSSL

[3] = target: Metabotropic glutamate receptor 3 (Homo sapiens, UniProt Q14832, D279E); experiment: Agonist activity at human recombinant mGlu3 receptor D279E mutant expressed in AV12 cells assessed as stimulation of Ca2+ mobilization after 1 hr by FLIPR assay; format: functional, cell-based
Metabotropic glutamate receptor 3 (Homo sapiens, UniProt Q14832, D279E), sequence (Q14832 23-879 D279E limits assumed): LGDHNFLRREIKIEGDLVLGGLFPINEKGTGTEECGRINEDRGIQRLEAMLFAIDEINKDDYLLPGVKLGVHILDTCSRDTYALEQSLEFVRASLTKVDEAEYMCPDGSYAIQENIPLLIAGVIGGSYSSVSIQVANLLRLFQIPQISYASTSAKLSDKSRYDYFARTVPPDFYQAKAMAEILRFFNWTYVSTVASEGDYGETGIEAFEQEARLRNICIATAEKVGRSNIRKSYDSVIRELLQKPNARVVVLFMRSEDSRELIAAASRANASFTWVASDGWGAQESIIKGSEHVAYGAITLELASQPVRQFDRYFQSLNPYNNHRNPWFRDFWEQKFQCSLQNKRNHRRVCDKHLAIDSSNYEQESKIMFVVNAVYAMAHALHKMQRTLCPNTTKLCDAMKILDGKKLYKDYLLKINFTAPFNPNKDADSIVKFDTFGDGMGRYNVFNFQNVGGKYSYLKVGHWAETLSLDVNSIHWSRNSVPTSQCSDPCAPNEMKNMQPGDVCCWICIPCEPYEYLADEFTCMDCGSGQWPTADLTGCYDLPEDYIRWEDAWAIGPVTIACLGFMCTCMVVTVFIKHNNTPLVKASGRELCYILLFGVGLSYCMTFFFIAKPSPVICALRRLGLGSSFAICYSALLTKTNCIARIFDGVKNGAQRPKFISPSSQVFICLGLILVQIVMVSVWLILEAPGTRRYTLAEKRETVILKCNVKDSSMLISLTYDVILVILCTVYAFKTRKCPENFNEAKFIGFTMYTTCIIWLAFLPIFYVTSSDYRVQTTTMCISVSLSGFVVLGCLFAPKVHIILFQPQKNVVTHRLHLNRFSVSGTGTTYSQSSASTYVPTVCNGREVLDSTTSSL

[4] = Metabolic stability of the compound in rat hepatocytes assessed as loss of compound at 2 uM; format: ADME, cell-based, Hepatocyte; settings: read-out: Drug degradation
In short: (§1)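 Hepatocytes from mouse, rat, dog and human; compound tested at 2 µM; percent loss of parent compound measured.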

[5] = Metabolic stability of the compound in dog hepatocytes assessed as loss of compound at 2 uM; format: ADME, cell-based, Canis lupus familiaris, Hepatocyte; settings: read-out: Drug degradation; in short: as §1
[6] = Metabolic stability of the compound in human hepatocytes assessed as loss of compound at 2 uM; format: ADME, cell-based, Hepatocyte; settings: read-out: Drug degradation; in short: as §1
CYP3A4 = CYP3A4 (Homo sapiens, UniProt P08684); experiment: Inhibition of human CYP3A4 at 10 uM; format: ADME
CYP3A4, sequence (P08684 whole entry, canonical isoform): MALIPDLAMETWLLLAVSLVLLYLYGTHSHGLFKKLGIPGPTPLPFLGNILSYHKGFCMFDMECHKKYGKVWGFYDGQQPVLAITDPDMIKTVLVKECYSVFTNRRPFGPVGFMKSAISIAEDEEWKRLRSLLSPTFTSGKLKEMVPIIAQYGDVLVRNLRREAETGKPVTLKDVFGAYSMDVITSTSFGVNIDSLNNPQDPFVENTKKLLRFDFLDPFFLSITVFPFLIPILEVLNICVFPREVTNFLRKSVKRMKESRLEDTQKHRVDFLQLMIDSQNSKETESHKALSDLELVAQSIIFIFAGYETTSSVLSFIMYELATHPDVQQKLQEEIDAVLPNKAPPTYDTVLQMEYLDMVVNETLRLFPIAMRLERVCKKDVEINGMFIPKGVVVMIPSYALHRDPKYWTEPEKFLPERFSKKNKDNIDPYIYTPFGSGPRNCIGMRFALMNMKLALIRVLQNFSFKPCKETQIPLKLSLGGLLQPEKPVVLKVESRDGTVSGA
In short: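 Inhibition of human CYP isoforms was measured with the compound tested at 10 µM.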

[7] = Fraction unbound in rat plasma; format: ADME, cell-free
[8] = AUC (0 to 24 hrs) in Sprague-Dawley rat at 1 mg/kg, iv; format: ADME, organism-based; design: time < 24 hr, dose 1 mg/kg, route intravenous; settings: in vivo
In short: (§2)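 Fasted male Sprague–Dawley rats (~250 g) received a single dose of compound dissolved in water and adjusted to pH 7–7.5 with NaOH, given iv, by oral gavage or ip. Serial blood samples (11–12 per rat) were drawn from a jugular vein catheter into EDTA and kept frozen. Plasma was mixed with methanol:water (1:1) containing an analogue internal standard for analysis. Mean plasma parameters are reported.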

[9] = Cmax in Sprague-Dawley rat at 1 mg/kg, iv; format: ADME, organism-based; design: dose 1 mg/kg, route intravenous; settings: in vivo; in short: as §2
[10] = Half life in Sprague-Dawley rat at 1 mg/kg, iv; format: ADME, organism-based; settings: in vivo; in short: as §2
[11] = Cmax in Sprague-Dawley rat at 5 mg/kg, po; format: ADME, organism-based; design: dose 5 mg/kg, route oral; settings: in vivo; in short: as §2
[12] = Cmax in Sprague-Dawley rat at 1 mg/kg, ip; format: ADME, organism-based; design: dose 1 mg/kg, route intraperitoneal; settings: in vivo; in short: as §2
[13] = Tmax in Sprague-Dawley rat at 1 mg/kg, ip; format: ADME, organism-based; settings: in vivo
In short: (§3)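 Compound dissolved in water, pH adjusted to 7–7.5 with NaOH; single dose to fasted male Sprague–Dawley rats (~250 g) by oral gavage, intravenous or intraperitoneal route. Serial blood (11–12 samples per rat) from jugular vein catheter into EDTA tubes, centrifuged, frozen; 25 µL plasma mixed with methanol:water (1:1) containing analogue internal standard.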

[14] = Half life in Sprague-Dawley rat at 1 mg/kg, ip; format: ADME, organism-based; settings: in vivo; in short: as §2
[15] = Bioavailability in Sprague-Dawley rat at 1 mg/kg, ip; format: ADME, organism-based; settings: in vivo; in short: as §2
[16] = AUC (0 to 24 hrs) in Sprague-Dawley rat at 3 mg/kg, ip; format: ADME, organism-based; design: time < 24 hr, dose 3 mg/kg, route intraperitoneal; settings: in vivo; in short: as §2
[17] = Cmax in Sprague-Dawley rat at 3 mg/kg, ip; format: ADME, organism-based; design: dose 3 mg/kg, route intraperitoneal; settings: in vivo; in short: as §2
[18] = Tmax in Sprague-Dawley rat at 3 mg/kg, ip; format: ADME, organism-based; settings: in vivo; in short: as §3
[19] = Cmax in Sprague-Dawley rat at 10 mg/kg, ip; format: ADME, organism-based; design: dose 10 mg/kg, route intraperitoneal; settings: in vivo; in short: as §2
[20] = Tmax in Sprague-Dawley rat at 10 mg/kg, ip; format: ADME, organism-based; settings: in vivo; in short: as §3
[21] = Half life in Sprague-Dawley rat at 10 mg/kg, ip; format: ADME, organism-based; settings: in vivo; in short: as §2
[22] = Plasma concentration in Sprague-Dawley rat at 1 mg/kg, ip after 0.5 hrs; format: ADME, organism-based
In short: (§4)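 Separate experiment: single ip doses of 1, 3 and 10 mg/kg to rats, compound in water adjusted to pH 7–7.5 with NaOH; plasma (with csf) sampled at 0.5, 1 and 4 h; mean plasma concentrations ± SEM reported.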

[23] = Plasma concentration in Sprague-Dawley rat at 3 mg/kg, ip after 0.5 hrs; format: ADME, organism-based; in short: as §4
[24] = Plasma concentration in Sprague-Dawley rat at 1 mg/kg, ip after 1 hr; format: ADME, organism-based; in short: as §4
[25] = target: T2, Metabotropic glutamate receptor 2 (Homo sapiens, UniProt Q14416); experiment: Displacement of [3H]-459477 from human recombinant mGlu2 receptor expressed in AV12 cells after 90 mins by liquid scintillation counting; format: cell-based
T2 sequence (Q14416 whole entry): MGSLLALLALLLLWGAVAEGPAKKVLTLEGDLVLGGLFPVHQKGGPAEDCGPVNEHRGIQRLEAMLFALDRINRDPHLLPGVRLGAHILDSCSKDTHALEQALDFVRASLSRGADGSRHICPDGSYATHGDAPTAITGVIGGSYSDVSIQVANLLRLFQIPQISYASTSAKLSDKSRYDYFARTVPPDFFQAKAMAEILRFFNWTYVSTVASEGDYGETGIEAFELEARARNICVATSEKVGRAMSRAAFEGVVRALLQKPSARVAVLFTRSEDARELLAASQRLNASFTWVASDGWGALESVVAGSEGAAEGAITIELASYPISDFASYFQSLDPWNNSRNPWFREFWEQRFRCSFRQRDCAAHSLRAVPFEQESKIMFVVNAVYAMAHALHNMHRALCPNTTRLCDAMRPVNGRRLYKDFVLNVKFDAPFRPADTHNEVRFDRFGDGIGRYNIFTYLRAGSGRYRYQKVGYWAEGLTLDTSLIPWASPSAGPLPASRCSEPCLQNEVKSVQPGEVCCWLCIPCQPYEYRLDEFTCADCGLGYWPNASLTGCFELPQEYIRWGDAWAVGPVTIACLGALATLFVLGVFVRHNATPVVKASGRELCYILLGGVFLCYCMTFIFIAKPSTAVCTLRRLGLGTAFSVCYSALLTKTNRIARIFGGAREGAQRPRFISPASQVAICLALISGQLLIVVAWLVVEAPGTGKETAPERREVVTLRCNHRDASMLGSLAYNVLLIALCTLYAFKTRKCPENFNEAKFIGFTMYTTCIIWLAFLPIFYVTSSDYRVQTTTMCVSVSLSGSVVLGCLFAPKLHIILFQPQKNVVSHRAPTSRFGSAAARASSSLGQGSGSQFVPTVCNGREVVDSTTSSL

[26] = target: T1, Metabotropic glutamate receptor 3; experiment: Displacement of [3H]-459477 from human recombinant mGlu3 receptor expressed in AV12 cells after 90 mins by liquid scintillation counting; format: cell-based
[27] = Plasma concentration in Sprague-Dawley rat at 10 mg/kg, ip after 1 hr; format: ADME, organism-based; in short: as §4
[28] = Plasma concentration in Sprague-Dawley rat at 1 mg/kg, ip after 4 hrs; format: ADME, organism-based; in short: as §4
[29] = Plasma concentration in Sprague-Dawley rat at 3 mg/kg, ip after 4 hrs; format: ADME, organism-based; in short: as §4
[30] = target: T2, Metabotropic glutamate receptor 2; experiment: Agonist activity at human recombinant mGlu2 receptor expressed in AV12 cells assessed as stimulation of Ca2+ mobilization after 1 hr by FLIPR assay; format: functional, cell-based
[31] = target: T1, Metabotropic glutamate receptor 3; experiment: Antagonist activity at human recombinant mGlu3 receptor expressed in AV12 cells assessed as reversal of DCG-4-inhibited, forskolin-stimulated cAMP production after 1 hr by fluorescence assay; format: functional, cell-based
[32] = target: T1, Metabotropic glutamate receptor 3; experiment: Agonist activity at human recombinant mGlu3 receptor expressed in AV12 cells assessed as stimulation of Ca2+ mobilization after 1.5 hrs by FLIPR assay; format: functional, cell-based
[33] = target: Metabotropic glutamate receptor 4 (Homo sapiens, UniProt Q14833); experiment: Antagonist activity at human recombinant mGlu4 receptor expressed in AV12 cells assessed as inhibition of glutamate-stimulated Ca2+ mobilization after 1 hr by FLIPR assay; format: functional, cell-based
[34] = target: Metabotropic glutamate receptor 6 (Homo sapiens, UniProt O15303); experiment: Agonist activity at human recombinant mGlu6 receptor expressed in AV12 cells assessed as inhibition of forskolin-stimulated cAMP production after 1 hr by fluorescence assay; format: functional, cell-based
Metabotropic glutamate receptor 6, sequence (O15303 whole entry): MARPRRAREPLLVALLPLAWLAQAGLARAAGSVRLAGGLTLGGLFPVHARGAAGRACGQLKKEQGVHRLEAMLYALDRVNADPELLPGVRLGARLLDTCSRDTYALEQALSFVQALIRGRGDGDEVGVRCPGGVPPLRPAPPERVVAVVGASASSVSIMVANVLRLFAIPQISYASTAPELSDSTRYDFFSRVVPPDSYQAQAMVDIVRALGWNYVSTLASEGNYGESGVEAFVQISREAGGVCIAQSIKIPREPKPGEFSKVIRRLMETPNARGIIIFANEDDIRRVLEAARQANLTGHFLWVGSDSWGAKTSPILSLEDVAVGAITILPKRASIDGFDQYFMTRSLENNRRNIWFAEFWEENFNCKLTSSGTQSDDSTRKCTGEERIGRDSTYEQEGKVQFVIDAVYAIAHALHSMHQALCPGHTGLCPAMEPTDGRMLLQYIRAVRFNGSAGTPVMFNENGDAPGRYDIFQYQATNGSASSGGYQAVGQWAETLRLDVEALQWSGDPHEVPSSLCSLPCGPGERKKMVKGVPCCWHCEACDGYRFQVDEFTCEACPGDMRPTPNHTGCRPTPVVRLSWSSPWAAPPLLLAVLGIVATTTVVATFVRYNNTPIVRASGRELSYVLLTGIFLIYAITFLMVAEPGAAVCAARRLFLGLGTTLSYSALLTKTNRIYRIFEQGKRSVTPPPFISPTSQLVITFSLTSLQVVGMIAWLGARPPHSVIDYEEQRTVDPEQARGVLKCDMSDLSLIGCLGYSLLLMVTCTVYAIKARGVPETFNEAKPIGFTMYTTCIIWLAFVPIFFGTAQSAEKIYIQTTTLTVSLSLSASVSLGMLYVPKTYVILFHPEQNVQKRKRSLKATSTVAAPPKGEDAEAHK

[35] = target: T3, Metabotropic glutamate receptor 8 (Homo sapiens, UniProt O00222); experiment: Agonist activity at human recombinant mGlu8 receptor expressed in AV12 cells assessed as inhibition of forskolin-stimulated cAMP production after 1 hr by fluorescence assay; format: functional, cell-based
T3 sequence (O00222 whole entry): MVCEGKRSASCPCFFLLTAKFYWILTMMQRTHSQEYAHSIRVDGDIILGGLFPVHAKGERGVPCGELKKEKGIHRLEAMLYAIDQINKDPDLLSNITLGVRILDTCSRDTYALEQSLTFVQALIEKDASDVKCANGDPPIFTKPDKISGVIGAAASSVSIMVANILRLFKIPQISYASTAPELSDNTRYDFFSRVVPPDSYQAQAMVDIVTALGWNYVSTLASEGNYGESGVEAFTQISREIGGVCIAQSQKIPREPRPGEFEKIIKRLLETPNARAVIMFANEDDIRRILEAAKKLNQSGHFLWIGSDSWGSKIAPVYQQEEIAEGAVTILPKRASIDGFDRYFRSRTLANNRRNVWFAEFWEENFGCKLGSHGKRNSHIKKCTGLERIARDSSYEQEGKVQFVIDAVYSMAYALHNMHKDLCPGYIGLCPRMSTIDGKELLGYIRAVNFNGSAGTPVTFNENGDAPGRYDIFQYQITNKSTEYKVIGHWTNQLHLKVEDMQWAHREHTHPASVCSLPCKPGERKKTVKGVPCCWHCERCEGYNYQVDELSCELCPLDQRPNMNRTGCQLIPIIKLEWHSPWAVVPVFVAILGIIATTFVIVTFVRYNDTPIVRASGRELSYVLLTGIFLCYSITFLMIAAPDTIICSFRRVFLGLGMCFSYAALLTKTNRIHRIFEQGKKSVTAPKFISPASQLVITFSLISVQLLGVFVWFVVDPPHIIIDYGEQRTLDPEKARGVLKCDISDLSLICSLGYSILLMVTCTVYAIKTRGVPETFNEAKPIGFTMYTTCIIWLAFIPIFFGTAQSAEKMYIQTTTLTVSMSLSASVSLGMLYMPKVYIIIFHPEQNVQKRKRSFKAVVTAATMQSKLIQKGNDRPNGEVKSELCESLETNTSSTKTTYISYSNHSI

[36] = target: T3, Metabotropic glutamate receptor 8; experiment: Agonist activity at human recombinant mGlu8 receptor expressed in AV12 cells assessed as stimulation of Ca2+ mobilization after 1.5 hrs by FLIPR assay; format: functional, cell-based
[37] = target: T3, Metabotropic glutamate receptor 8; experiment: Antagonist activity at human recombinant mGlu8 receptor expressed in AV12 cells assessed as inhibition of glutamate-stimulated Ca2+ mobilization after 1 hr by FLIPR assay; format: functional, cell-based
[38] = Drug level in Sprague-Dawley rat cerebrospinal fluid at 3 mg/kg, ip after 1 hr; format: ADME, organism-based; settings: read-out: Drug uptake
In short: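 Male Sprague–Dawley rats received single ip doses of 1, 3 or 10 mg/kg. Cerebrospinal fluid and plasma levels were determined at 0.5, 1 and 4 h. Mean csf concentration (nM ± SEM) is reported.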

Rattus norvegicus [39] = experiment: Toxicity in Sprague-Dawley rat assessed as impairment of neuromuscular coordination at 10 mg/kg, ip after 2 to 3 hrs by rotarod test; format: organism-based; settings: in vivo
Rattus norvegicus [40] = experiment: Toxicity in Sprague-Dawley rat assessed as impairment of neuromuscular coordination at 3 mg/kg, ip after 1 to 3 hrs by rotarod test; format: organism-based; settings: in vivo

Q: For `N[C@@]1(C(=O)O)C[C@@H](Sc2nc[nH]n2)[C@H]2[C@H](C(=O)O)[C@H]21`, which “inhibition (INH)” value [1] is on record?
A: Not Active

Q: And the EC50 [2]?
A: 5.68 µM

Q: And the EC50 [3]?
A: 2.18 µM

Q: What about the metabolised at 2 µM [4] of the same compound?
A: < 10%

Q: What about the metabolised at 2 µM [5] of the same compound?
A: < 10%

Q: And the metabolised at 2 µM [6]?
A: < 10%

Q: What about the inhibition at 10 µM (CYP3A4) of the same compound?
A: < 10%

Q: What about the fraction unbound [7] of the same compound?
A: > 0.98

Q: And the AUC(0-t) at 24 h [8]?
A: 4.91 µM·h

Q: What about the Cmax [9] of the same compound?
A: 9.54 µM

Q: And the half-life [10]?
A: 198 min

Q: What about the Cmax [11] of the same compound?
A: 0.22 µM

Q: What about the Cmax [12] of the same compound?
A: 4.92 µM

Q: What about the Tmax [13] of the same compound?
A: 24 min

Q: What about the half-life [14] of the same compound?
A: 72 min

Q: What about the bioavailability [15] of the same compound?
A: 122%

Q: And the AUC(0-t) at 24 h [16]?
A: 10.8 µM·h

Q: And the Cmax [17]?
A: 8.05 µM

Q: What about the Tmax [18] of the same compound?
A: 19.8 min

Q: What about the Cmax [19] of the same compound?
A: 31.1 µM

Q: And the Tmax [20]?
A: 30 min

Q: What about the half-life [21] of the same compound?
A: 312 min

Q: And the concentration at 0.5 h [22]?
A: 6 µM

Q: What about the concentration at 0.5 h [23] of the same compound?
A: 10.1 µM

Q: What about the concentration at 1 h [24] of the same compound?
A: 3.01 µM

Q: And the Ki [25]?
A: 0.144 µM

Q: And the Ki [26]?
A: 0.156 µM

Q: What about the concentration at 1 h [27] of the same compound?
A: 23.6 µM

Q: What about the concentration at 4 h [28] of the same compound?
A: 0.314 µM

Q: And the concentration at 4 h [29]?
A: 0.7 µM

Q: And the EC50 [30]?
A: 0.0211 µM

Q: What about the IC50 [31] of the same compound?
A: 2.73 µM

Q: What about the EC50 [32] of the same compound?
A: > 25 µM

Q: What about the IC50 [33] of the same compound?
A: > 12.5 µM

Q: What about the EC50 [34] of the same compound?
A: 3.45 µM

Q: What about the EC50 [35] of the same compound?
A: 10.1 µM

Q: And the EC50 [36]?
A: > 25 µM

Q: What about the IC50 [37] of the same compound?
A: > 12.5 µM

Q: What about the concentration at 1 h [38] of the same compound?
A: 0.0864 µM

Q: And the Activity (Rattus norvegicus [39])?
A: Non-toxic

Q: And the Activity (Rattus norvegicus [40])?
A: Non-toxic
